From ChEMBL document CHEMBL1125023, “Flexible N-methyl-4-phenyl-1,2,3,6-tetrahydropyridine analogues: synthesis and monoamine oxidase catalyzed bioactivation” (J Med Chem, 1990)

Assays:
[1] = target: T1, Monoamine oxidase (Rattus norvegicus, UniProt P19643+P21396); experiment: Ratio of Kinetic constants (Km vs. Vmax).; type: protein assay
T1 sequence (P19643 whole entry): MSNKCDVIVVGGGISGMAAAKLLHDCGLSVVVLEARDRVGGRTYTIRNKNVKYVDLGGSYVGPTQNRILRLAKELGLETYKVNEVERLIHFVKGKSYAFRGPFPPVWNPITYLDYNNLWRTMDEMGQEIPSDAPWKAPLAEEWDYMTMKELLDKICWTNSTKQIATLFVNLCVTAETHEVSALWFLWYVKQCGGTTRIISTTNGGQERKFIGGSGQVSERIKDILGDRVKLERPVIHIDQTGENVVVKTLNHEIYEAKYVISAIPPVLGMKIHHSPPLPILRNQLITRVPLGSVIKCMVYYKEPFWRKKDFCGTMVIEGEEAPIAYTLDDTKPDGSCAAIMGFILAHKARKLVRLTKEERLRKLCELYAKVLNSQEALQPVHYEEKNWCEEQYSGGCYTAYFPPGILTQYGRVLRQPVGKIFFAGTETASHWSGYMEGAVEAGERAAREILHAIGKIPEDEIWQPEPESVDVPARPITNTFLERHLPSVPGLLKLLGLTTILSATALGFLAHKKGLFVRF
T1 sequence (P21396 whole entry): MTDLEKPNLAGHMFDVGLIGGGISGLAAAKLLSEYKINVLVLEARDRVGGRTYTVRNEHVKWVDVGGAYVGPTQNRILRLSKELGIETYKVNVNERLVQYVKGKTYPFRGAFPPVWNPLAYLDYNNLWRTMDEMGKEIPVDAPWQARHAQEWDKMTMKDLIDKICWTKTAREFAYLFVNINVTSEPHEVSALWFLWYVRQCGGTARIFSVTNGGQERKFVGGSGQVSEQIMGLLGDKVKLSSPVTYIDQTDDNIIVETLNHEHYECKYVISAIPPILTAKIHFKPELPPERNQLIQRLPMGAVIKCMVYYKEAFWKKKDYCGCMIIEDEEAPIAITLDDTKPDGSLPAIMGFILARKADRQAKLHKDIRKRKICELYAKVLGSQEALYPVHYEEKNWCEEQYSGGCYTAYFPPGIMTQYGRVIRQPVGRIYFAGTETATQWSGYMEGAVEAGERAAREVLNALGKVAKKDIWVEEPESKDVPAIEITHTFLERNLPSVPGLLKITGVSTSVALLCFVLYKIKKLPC

[2] = target: T1, Monoamine oxidase; experiment: Kinetic constant (Vmax) determined in rat brain mitochondria.
Procedure, shortened: (§1)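 Mitochondria from rat brain were isolated by differential centrifugation with a Ficoll gradient, lysed in pH 7.4 phosphate buffer with sodium azide, and diluted to 400–800 μg protein/mL. Incubations at 37 °C for 30 min used seven substrate concentrations from 0.0125 to 1 mM, plus 2 and 4 mM for poor substrates. H2O2 was read with ABTS–horseradish peroxidase. Km and Vmax came from Lineweaver-Burk plots: three days, duplicates, mean of six ± SD.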

[3] = target: T1, Monoamine oxidase; experiment: (§2) Kinetic constant (Km) determined in rat brain mitochondria; procedure, shortened: as §1
[4] = target: T1, Monoamine oxidase; experiment: Tested for pargyline-induced inhibition of MAO-catalyzed oxidation in rat brain mitochondria (Specific inhibitor = Pargyline hydrochloride at 2.5 uM) (Control = 16.58); type: functional
[5] = target: T1, Monoamine oxidase; experiment: as §2; remark: listed apart in the source
Procedure, shortened: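 Rat brain mitochondria (Ficoll gradient, lysed in phosphate buffer pH 7.4 with azide) at 400–800 μg protein/mL. Incubated 30 min at 37 °C with substrate at 0.0125–1 mM, plus 2 and 4 mM for poor substrates. H2O2 read by ABTS–horseradish peroxidase against a standard curve. Km by Lineweaver-Burk; three separate days in duplicate, mean of six ± SD.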

[6] = species on record: Rattus norvegicus; experiment: Tested for pargyline-induced inhibition of MAO-catalyzed oxidation in rat brain mitochondria (Specific inhibitor = Pargyline hydrochloride at 2.5 uM) (Control = 31.40); type: functional
[7] = species on record: Rattus norvegicus; experiment: as §2; type: functional; procedure, shortened: as §1
[8] = species on record: Rattus norvegicus; experiment: Tested for pargyline-induced inhibition of MAO-catalyzed oxidation in rat brain mitochondria (Specific inhibitor = Pargyline hydrochloride at 2.5 uM) (Control = 19.20); type: functional
[9] = species on record: Rattus norvegicus; experiment: Tested for pargyline-induced inhibition of MAO-catalyzed oxidation in rat brain mitochondria (Specific inhibitor = Pargyline hydrochloride at 2.5 uM) (Control = 18.87); type: functional
[10] = species on record: Rattus norvegicus; experiment: Tested for pargyline-induced inhibition of MAO-catalyzed oxidation in rat brain mitochondria (Specific inhibitor = Pargyline hydrochloride at 2.5 uM) (Control = 17.95); type: functional
[11] = tested on: Monoamine oxidase (Rattus norvegicus); experiment: Percent inhibition of MAO-catalyzed oxidation in rat brain mitochondria induced by pargyline
[12] = species on record: Rattus norvegicus; experiment: Tested for pargyline-induced inhibition of MAO-catalyzed oxidation in rat brain mitochondria (Specific inhibitor = Pargyline hydrochloride at 2.5 uM) (Control = 28.60); type: functional
[13] = species on record: Rattus norvegicus; experiment: Tested for pargyline-induced inhibition of MAO-catalyzed oxidation in rat brain mitochondria (Specific inhibitor = Pargyline hydrochloride at 2.5 uM) (Control = 30.65); type: functional
[14] = species on record: Rattus norvegicus; experiment: Tested for pargyline-induced inhibition of MAO-catalyzed oxidation in rat brain mitochondria (Specific inhibitor = Pargyline hydrochloride at 2.5 uM) (Control = 33.85); type: functional

What does the source list for `CC(C1=CCN(C)CC1)c1ccccc1` (stereo not given)?
Ratio [1]: 1.26; Vmax [2]: 4187000 (nM of H202) min-1 (ug of protein)-1; Km [3]: 70.2 µM

How did the Vmax [2] turn out when `CN1CC=C(c2ccccc2)CC1` was run?
Its Vmax is 27033000 (nM of H202) min-1 (ug of protein)-1.

And the Inhibition [4]?
The Inhibition was 0 (nM of H202) min-1 (ug of protein)-1.

What about the Km [5] of the same compound?
Its Km is 134 µM.

For `CN1CC=C(Cc2ccccc2)CC1`, which Ratio [1] is on record?
Its Ratio is 9.36.

And the Vmax [2]?
The Vmax was 39800000 (nM of H202) min-1 (ug of protein)-1.

What about the Inhibition ((nM of H202) min-1 (ug of protein)-1) [6] of the same compound?
The Inhibition ((nM of H202) min-1 (ug of protein)-1) was 3.71.

What about the Km [7] of the same compound?
The Km was 44.4 µM.

Which Ratio [1] does the source give for `Cc1ccccc1CC1=CCN(C)CC1` here?
The Ratio was 3.71.

What about the Vmax [2] of the same compound?
Its Vmax is 21933000 (nM of H202) min-1 (ug of protein)-1.

And the Inhibition ((nM of H202) min-1 (ug of protein)-1) [8]?
The Inhibition ((nM of H202) min-1 (ug of protein)-1) was 9.24.

What about the Km [7] of the same compound?
Its Km is 58.8 µM.

How did the Ratio [1] turn out when `CN1CC=C(/C=C/c2cccc(Br)c2)CC1` was run?
The Ratio was 0.565.

And the Vmax [2]?
The Vmax was 2690000 (nM of H202) min-1 (ug of protein)-1.

And the Km [3]?
The Km was 187 µM.

Which Ratio [1] does the source give for `CN1CC=C(Cc2ccc(Cl)cc2)CC1` here?
Its Ratio is 5.15.

What about the Vmax [2] of the same compound?
The Vmax was 23900000 (nM of H202) min-1 (ug of protein)-1.

And the Inhibition ((nM of H202) min-1 (ug of protein)-1) [9]?
Its Inhibition ((nM of H202) min-1 (ug of protein)-1) is 10.3.

What about the Km [7] of the same compound?
Its Km is 49.4 µM.

With `CN1CC=C(C(Oc2ccc(Br)cc2)c2ccccc2)CC1` (stereo not given) as the compound, how does the Ratio [1] read?
Its Ratio is 0.74.

What about the Vmax [2] of the same compound?
Its Vmax is 3137000 (nM of H202) min-1 (ug of protein)-1.

And the Km [3]?
The Km was 57.2 µM.

How did the Ratio [1] turn out when `CN1CC=C(Cc2ccc(O)cc2)CC1` was run?
Its Ratio is 0.38.

What about the Vmax [2] of the same compound?
The Vmax was 9850000 (nM of H202) min-1 (ug of protein)-1.

What about the Km [3] of the same compound?
The Km was 363 µM.

`Cc1ccc(CC2=CCN(C)CC2)cc1` was tested. Which Ratio [1] did it give?
Its Ratio is 5.17.

What about the Vmax [2] of the same compound?
The Vmax was 8.1e+06 (nM of H202) min-1 (µg of protein)-1.

And the Km [3]?
Its Km is 15.9 µM.

What does the source list for `CN1CC=C(Cc2ccc(I)cc2)CC1`?
Ratio [1]: 2.38; Vmax [2]: 6290000 (nM of H202) min-1 (ug of protein)-1; Km [3]: 36.1 µM

Which results are given for `NCc1ccccc1` [BENZYLAMINE]?
Vmax [2]: 33600000 (nM of H202) min-1 (ug of protein)-1; Km [3]: 169 µM

`CN1CC=C(CCc2cccc(Cl)c2)CC1` was tested. Which Ratio [1] did it give?
The Ratio was 4.44.

What about the Vmax [2] of the same compound?
The Vmax was 6477000 (nM of H202) min-1 (ug of protein)-1.

And the Km [3]?
Its Km is 20.8 µM.

What does the source list for `CN1CC=C(CCc2ccccc2)CC1`?
Ratio [1]: 3.74; Vmax [2]: 38533000 (nM of H202) min-1 (ug of protein)-1; Inhibition ((nM of H202) min-1 (ug of protein)-1) [10]: 8.22; Km [7]: 119 µM; Inhibition [11]: 54%

With `COc1ccc(CC2=CCN(C)CC2)cc1` as the compound, how does the Ratio [1] read?
The Ratio was 7.87.

What about the Vmax [2] of the same compound?
The Vmax was 18000000 (nM of H202) min-1 (ug of protein)-1.

What about the Km [3] of the same compound?
Its Km is 24.8 µM.

For `CN1CC=C(Cc2cccc3ccccc23)CC1`, which Ratio [1] is on record?
Its Ratio is 5.03.

What about the Vmax [2] of the same compound?
Its Vmax is 38233000 (nM of H202) min-1 (ug of protein)-1.

What about the Inhibition ((nM of H202) min-1 (ug of protein)-1) [12] of the same compound?
Its Inhibition ((nM of H202) min-1 (ug of protein)-1) is 26.4.

What about the Km [7] of the same compound?
The Km was 76.5 µM.

What about the Inhibition [11] of the same compound?
Its Inhibition is 8%.

Which Ratio [1] does the source give for `Cc1cccc(CC2=CCN(C)CC2)c1` here?
The Ratio was 6.95.

What about the Vmax [2] of the same compound?
Its Vmax is 45533000 (nM of H202) min-1 (ug of protein)-1.

What about the Inhibition ((nM of H202) min-1 (ug of protein)-1) [13] of the same compound?
The Inhibition ((nM of H202) min-1 (ug of protein)-1) was 9.49.

And the Km [7]?
Its Km is 77.1 µM.

How did the Ratio [1] turn out when `CN1CC=C(Cc2cccs2)CC1` was run?
Its Ratio is 9.86.

What about the Vmax [2] of the same compound?
The Vmax was 38133000 (nM of H202) min-1 (ug of protein)-1.

And the Inhibition ((nM of H202) min-1 (ug of protein)-1) [14]?
The Inhibition ((nM of H202) min-1 (ug of protein)-1) was 10.9.

What about the Km [7] of the same compound?
Its Km is 42.2 µM.

And the Inhibition [11]?
Its Inhibition is 68%.
